Assay results taken from ChEMBL document CHEMBL1681709, “Structure-activity relationship studies on 1-(5-carboxyindol-1-yl)-propan-2-one inhibitors of human cytosolic phospholipase A2α: variation of the activated ketone moiety” (Bioorg Med Chem Lett, 2011).
Active and inactive are the calls of the source. The rule behind the calls is not given here.

What was measured:
Homo sapiens = species: Homo sapiens; assay: Inhibition of human platelet cytosolic phospholipase A2alpha at 10 uM
In short: (§1)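 cPLA2α isolated from human platelets. Reactions were stopped after 60 min with acetonitrile/methanol/0.1 M aqueous EDTA-Na2 containing 4-undecyloxybenzoic acid as internal standard and NDGA as oxygen scavenger. Released arachidonic acid was cleaned up by solid-phase extraction and quantified by RP-HPLC with UV detection at 200 nm. Results are IC50 or % inhibition at 10 μM, as means of at least two independent determinations.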

[1] = Inhibition of human platelet cytosolic phospholipase A2alpha; in short: as §1

Row | inhibition (Homo sapiens) | IC50 [1] [µM] | Structure (SMILES)
1 | 23% | > 10 | CCCCCCCCc1ccc(OCC(Cn2ccc3cc(C(=O)O)ccc32)NC(=O)Oc2ccc(OC)cc2)cc1 (racemic)
2 |  | 4.3 | CCCCCCCCc1ccc(OCC(Cn2ccc3cc(C(=O)O)ccc32)N=[N+]=[N-])cc1 (racemic)
3 | inactive |  | CCCCCCCCc1ccc(OCC(Cn2ccc3cc(C(=O)O)ccc32)NC(=O)Nc2ccccc2)cc1 (racemic)
4 | inactive |  | CCCCCCCCc1ccc(OCC(Cn2ccc3cc(C(=O)O)ccc32)NC(=O)Oc2ccccc2Cl)cc1 (racemic)
5 | inactive |  | CCCCCCCCc1ccc(OCC(Cn2ccc3cc(C(=O)O)ccc32)NC(=O)c2ccccc2)cc1 (racemic)
6 | inactive |  | CCCCCCCCc1ccc(OCC(Cn2ccc3cc(C(=O)O)ccc32)NC(C)=O)cc1 (racemic)
7 | 42% | > 10 | CCCCCCCCc1ccc(OC/C(Cn2ccc3cc(C(=O)O)ccc32)=N/O)cc1
8 |  | 1.7 | CCCCCCCCc1ccc(OCC(Cn2ccc3cc(C(=O)O)ccc32)NC(=O)Oc2ccc(F)cc2)cc1 (racemic)
9 | 18% | > 10 | CCCCCCCCc1ccc(OCC(Cn2ccc3cc(C(=O)O)ccc32)OC(=O)c2ccccc2)cc1 (racemic)
10 | 16% | > 10 | CCCCCCCCc1ccc(OCC(Cn2ccc3cc(C(=O)O)ccc32)OS(C)(=O)=O)cc1 (racemic)
11 | 37% | > 10 | CCCCCCCCc1ccc(OCC(N)Cn2ccc3cc(C(=O)O)ccc32)cc1 (racemic)
12 | 21% | > 10 | CCCCCCCCc1ccc(OCC(Cn2ccc3cc(C(=O)O)ccc32)NC(=O)OC)cc1 (racemic)
13 | inactive |  | CCCCCCCCc1ccc(OCC(Cn2ccc3cc(C(=O)O)ccc32)NC(=O)Oc2ccccc2F)cc1 (racemic)
14 | inactive |  | CCCCCCCCc1ccc(OCC(Cn2ccc3cc(C(=O)O)ccc32)NC(=O)Oc2ccccc2OC)cc1 (racemic)
15 |  | 4.6 | CCCCCCCCc1ccc(OCC(Cn2ccc3cc(C(=O)O)ccc32)NC(=O)Oc2ccccc2)cc1 (racemic)
16 |  | 2.3 | CCCCC/C=C\C/C=C\C/C=C\C/C=C\CCCC(=O)C(F)(F)F [ARACHIDONYL TRIFLUOROMETHYLKETONE]
17 | 32% | > 10 | CCCCCCCCc1ccc(OC/C(Cn2ccc3cc(C(=O)O)ccc32)=N\O)cc1
18 | inactive |  | CCCCCCCCc1ccc(OCC(Cn2ccc3cc(C(=O)O)ccc32)OC(=O)Nc2ccccc2)cc1 (racemic)
19 | 22% | > 10 | CCCCCCCCc1ccc(OCC(Cn2ccc3cc(C(=O)O)ccc32)=NOC)cc1 (mixture of isomers)
20 |  | 5.1 | CCCCCCCCc1ccc(OCC(Cn2ccc3cc(C(=O)O)ccc32)NC(=O)Oc2cccc(F)c2)cc1 (racemic)
21 | 28% | > 10 | CCCCCCCCc1ccc(OCC(Cn2ccc3cc(C(=O)O)ccc32)NC(=O)Oc2ccc(Cl)cc2)cc1 (racemic)
22 | inactive |  | CCCCCCCCc1ccc(OCC(Cn2ccc3cc(C(=O)O)ccc32)OC(C)=O)cc1 (racemic)
